Source: PubChem (several laboratories)
This is a sample that favours compounds with a hit; in the whole collection about 2.1% have one here.
RanGTP-Impb inh = disruptors of Ran-importin-beta complex formation – biochemical, FRET, CFP-Ran, YFP-importin-beta, homogeneous, primary screen; cell-free CFP-Ran/YFP-importin-beta FRET ratio; inhibition, % (no concentration beside the values); 300,000 compounds, 1.1% hits; AID 2216;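 active means more than half of the replicate wells show a fall in the fluorescence ratio signal beyond about 16%, limit read from the data, passing the limit was not always enough; inconclusive means exactly half of the replicate wells pass the set limit; inactive means fewer than half of replicates pass the limit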
Runt-SMMHC FRET = inhibitors of human RUNX1 Runt domain binding to CBFb-SMMHC. inhibition, % at 20 µM. Cerulean-Runt/Venus-CBFb-SMMHC FRET ratio 530/480, 1 h. 220,000 compounds, 0.74% hits. Q01196+Q13951. AID 1434;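 active means mean inhibition across duplicate retests at 20 µM reaching about 50%, limit read from the data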;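 further: inhibitors lower the FRET ratio by blocking Runt binding to CBFb-SMMHC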
Target sequence (Q01196 whole entry, looked up, the tested form may be a part): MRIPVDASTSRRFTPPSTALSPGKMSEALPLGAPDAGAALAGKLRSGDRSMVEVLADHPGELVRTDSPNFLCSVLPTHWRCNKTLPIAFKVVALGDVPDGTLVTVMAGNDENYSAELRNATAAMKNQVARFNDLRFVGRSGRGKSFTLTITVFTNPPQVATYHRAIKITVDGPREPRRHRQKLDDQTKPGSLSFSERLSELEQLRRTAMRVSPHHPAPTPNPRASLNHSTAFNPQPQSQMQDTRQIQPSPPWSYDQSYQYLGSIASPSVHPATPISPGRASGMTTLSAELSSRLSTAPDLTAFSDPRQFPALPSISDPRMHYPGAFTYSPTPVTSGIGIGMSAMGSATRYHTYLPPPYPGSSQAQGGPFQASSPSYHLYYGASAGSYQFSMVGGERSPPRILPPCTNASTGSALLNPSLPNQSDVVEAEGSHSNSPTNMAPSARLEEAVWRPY
Target sequence (Q13951 whole entry, looked up, the tested form may be a part): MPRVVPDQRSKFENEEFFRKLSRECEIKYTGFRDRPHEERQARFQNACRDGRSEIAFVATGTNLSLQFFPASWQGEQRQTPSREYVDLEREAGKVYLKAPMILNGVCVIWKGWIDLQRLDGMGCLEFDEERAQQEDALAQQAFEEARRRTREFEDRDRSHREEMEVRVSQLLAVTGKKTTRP
proKLK7 act = activators of human kallikrein-7 zymogen; P49862; purified proKLK7, EDANS-DABCYL substrate fluorescence; 100% is mature enzyme control, 0% vehicle; activation, % at 7 µM; 370,000 compounds, 0.9% hits;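 active means activation above the mean of all tested compounds plus 3 SD, computed per campaign excluding outliers beyond control limits, cut at about 13% in these data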
Runt-CBFb FRET = Runt domain-CBFb interaction inhibition. Q01196+Q13951. 220,000 compounds, 0.46% hits. inhibition, % at 20 µM. Cerulean-Runt/Venus-CBFb FRET ratio 530/480, 1 h;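 active means inhibition over about 50% at 20 µM in the single-dose screen, limit read from the data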
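Measured by: fluorescence energy transfer, 422 nm excitation, 530/480 nm emission; test system: Cerulean-tagged RUNX1 Runt domain (FRET donor) fusion protein; buffer or medium: Tris pH 7.5 buffer with BSA; compound: one dose, 20 µM compound, 1% DMSO; times: two 1 h room-temperature incubations shielded from light; benchmarks: unlabeled CBFb 5 µM, positive control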
MEX-5 binding = C. elegans MEX-5 TCR-2 RNA binding activity; activity score (negative = inhibition of binding), % at 10 µM; MEX-5/FITC-TCR2 RNA binding, fluorescence polarization; active compounds read low; AID 1832; Q9XUB2; 300,000 compounds, 0.38% hits;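 active means inhibition past about -25% in most replicates, and total fluorescence under double the plate's negative control median, limit read from the data; inconclusive means replicates evenly split on the limit, or fluorescence at least double controls; inactive means too little inhibition in most replicates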
Numbers stand for hits; . = inactive; ? = inconclusive; / = not tested or not shown.

SMILES	RanGTP-Impb inh	Runt-SMMHC FRET	proKLK7 act	Runt-CBFb FRET	MEX-5 binding
Cc1cc(C)cc(Oc2coc3cc(OC(=O)c4cccnc4)ccc3c2=O)c1	.	.	.	.	.
COC(=O)C1=C(C)N(Cc2ccc(C)cc2)C(=O)/C1=C\c1ccc(O)c(OC)c1	.	.	.	.	.
COC(=O)[C@]12C[C@H](CC(=O)NCc3cccs3)C(=O)N(Cc3ccco3)C1=C[C@H](C(C)(C)C)O[C@@H]2C	/	/	.	/	/
N#Cc1ccc(/C=C\c2nccc3c2[nH]c2ccccc23)cc1	103	.	.	.	.
CCOC(=O)c1c(N)n(C2CC(C)(C)NC(C)(C)C2)c2nc3ccccc3nc12	?	94	/	.	.
COC(=O)C1=CNC=C(C(=O)OC)C1c1cccc(OC)c1	.	100	.	.	.
COc1cccc(C(=O)/C=C2\Sc3ccccc3N2C)c1	.	55	.	.	.
Cc1ccc2c(cnn2C(=O)CCCC(=O)NCc2ccc(Cl)cc2)c1	26	/	.	/	.
O=c1oc2ccccc2cc1-c1csc(Cc2nc(-c3ccc(Cl)cc3)cs2)n1	.	.	.	.	.
CCOC(=O)c1c(NC(=O)CC2Nc3ccccc3NC2=O)sc(C)c1C (configuration not stated)	.	.	.	.	-35
O=C(O)c1ccc(Oc2c(C(F)(F)F)oc3cc(O)ccc3c2=O)cc1	24	.	.	.	.
CCc1ccc(-c2cc(C(F)(F)F)n3nc(C(=O)Nc4cnn(Cc5ccc(C)cc5)c4)cc3n2)s1	39	.	/	.	.
Cc1cc(C)n(CCC(=O)N/N=C/c2ccc(O)cc2)n1	.	.	.	.	.
CC1(C(=O)Nc2ccc3c(c2)OCCO3)CCC(=O)N1CCOc1ccccc1 (configuration not stated)	/	/	.	/	/
CC(=O)c1c(C)[nH]c(C(=O)OCC(=O)N2CCc3ccccc3C2)c1C	/	/	.	/	/
COc1c(O)cccc1[C@@H](O)C1CCN(CCc2ccc(F)cc2)CC1	.	/	.	/	-29
CSc1nc2ncc3c(n2n1)CC1c2ccccc2CCN1C3=O (configuration not stated)	?	.	.	.	.
CCOC(=O)CN1CCCc2nc(-c3ccc(OC)cc3)ccc21	/	/	.	/	/
CC(=O)c1cc(F)ccc1OCC(=O)N1CCCc2ccccc21	.	/	.	/	.
CC(=O)c1cc(-c2ccc(S(C)(=O)=O)cc2)c(=O)n2c1CCC2	/	/	.	/	/
CCOc1cc(/C=C(/C#N)c2nc3ccccc3[nH]2)ccc1Oc1ccc([N+](=O)[O-])cn1	.	.	.	.	.
COC(=O)c1ccc2nc(NC(=O)C3CCCCC3)sc2c1	.	.	.	.	.
COc1ccc2nc(C)c3cc(C)oc3c2c1	/	.	.	.	/
O=C(c1ccccc1)[C@@H]1[C@@H](C(=O)c2ccc(F)cc2)[C@@]2(C(=O)Nc3ccccc32)[C@H]2c3ccccc3C=CN12	21.5	.	.	.	.
Cc1cc(CN2CCCC(CO)(Cc3cccc(Cl)c3)C2)n[nH]1 (configuration not stated)	.	.	.	.	.
SMILES	RanGTP-Impb inh	Runt-SMMHC FRET	proKLK7 act	Runt-CBFb FRET	MEX-5 binding
CCOC(=O)COn1c(=O)c(-c2cc3ccccc3o2)[n+]([O-])c2ccccc21	.	.	.	.	-37
CCN(CC)Cc1nc2c(c(=O)[nH]1)C1(CCCCC1)Cc1ccccc1-2	29.8	.	.	.	.
C=CCn1c(NC(=O)c2ccc(Br)o2)c(S(=O)(=O)c2ccccc2)c2nc3ccccc3nc21	45	.	.	.	.
CCn1cnc2cc(NCc3ccc(Br)cc3)ccc21	?	/	.	/	.
CC(=O)Nc1sc2c(c1C(N)=O)CCN(Cc1ccccc1)C2	162.4	129.7	.	.	.
Cc1cccn2c(CNCC3OCCc4ccccc43)c(C(=O)N3CCCCC3)nc12 (configuration not stated)	.	.	.	.	.
C=CCN(CC#CC1=CCCCC1)Cc1ccc(OC)cc1OC	/	/	.	/	/
Cc1ccc(N(CC(=O)Nc2c(C)cccc2C)S(C)(=O)=O)cc1	.	/	.	/	.
Cc1noc(C)c1C(=O)NCC(=O)Nc1ccccc1Br	/	/	.	/	/
CS(=O)(=O)c1ccc(Nc2nc(C(N)CCc3ccccc3)cs2)cc1 (configuration not stated)	/	/	.	/	/
COc1ccc(C2CC(c3cccs3)=NN2c2ccc(C=O)cc2)cc1 (configuration not stated)	.	73	.	.	-47
Cc1ccc2[nH]c3ccccc3c(=O)c2c1	114.0	/	19.1	/	.
COc1cc(C(=O)Nc2sc3c(c2C#N)CCN(C(C)=O)C3)cc(OC)c1OC	38	79	.	.	.
CCOc1ccccc1Nc1cc(C)c2cccc(C)c2n1	.	/	.	/	.
COc1ccc(C2NC(=O)c3ccccc3N2)cc1OC (configuration not stated)	.	.	.	.	.
CC1(C)CC(=O)C=C(Nc2ccc(OCC(F)(F)C(F)F)cc2)C1	30	.	.	.	.
Cc1nc2ccn(Cc3ccccc3)c(=O)c2cc1C(=O)N1CCN(c2ccccc2)CC1	92	/	.	/	.
CN(C)c1ccc(/C=C(\C#N)C(=O)NCc2ccco2)cc1	?	58.5	/	90.3	-41.6
Cc1nc([N+](=O)[O-])cn1CC(O)c1ccc(F)cc1 (configuration not stated)	.	.	.	.	.
CN(C(=O)CNc1ccccc1Cl)C1CCS(=O)(=O)C1 (configuration not stated)	/	/	.	/	/
Cc1onc(-c2ccccc2)c1C(=O)Nc1sc2c(c1C(N)=O)CCC2	51	.	.	.	.
N#C/C(=C/c1ccc(N2CCCCCC2)o1)c1ccc(Cl)cc1	33.3	.	/	.	.
CCOC(=O)CCc1c(C)c2ccc(O)cc2oc1=O	.	91	45	.	.
Cc1cccn2c(=O)c(/C=C(\C#N)C(=O)NC3CCS(=O)(=O)C3)c(N3CCC(C)CC3)nc12 (configuration not stated)	84	63	.	.	.
CCOC(=O)CCc1c(C)c2ccc(OCC(=O)N(CC)CC)c(C)c2oc1=O	.	.	.	.	.
SMILES	RanGTP-Impb inh	Runt-SMMHC FRET	proKLK7 act	Runt-CBFb FRET	MEX-5 binding
Fc1ccc(Nc2cncc(-c3ccsc3)c2)cc1Cl	/	/	.	/	/
CCN1C(=O)[C@@H]2[C@@H]3CN(S(=O)(=O)c4ccc(C)cc4)[C@@H](c4ccccc4F)[C@@H]3C(=O)C[C@@H]2C1=O	/	/	.	/	/
C#CCOc1ccc(C2C3=C(CCCC3=O)N(CC(=O)O)C3=C2C(=O)CCC3)cc1Br	116.9	/	.	/	.
CCn1c(SCc2nc3sc(C(=O)O)c(C)c3c(=O)[nH]2)nc2ccccc21	.	.	.	.	-43
CCc1cccc(C)c1NC(=S)N(CCN(C)C)Cc1cccs1	54	.	.	.	.
COc1cc(/C=C(/C#N)c2nc3ccccc3[nH]2)ccc1OCc1ccc(C(=O)O)o1	.	63	.	.	.
CCCNC(=O)C1(C)CCCN(C(=O)c2cc(C(C)(C)C)nn2C)C1 (configuration not stated)	/	/	.	/	/
O=C(CCc1nnc(C2CCCCC2)o1)NCCCOc1cccnc1	.	.	.	.	.
Cc1nnc(NC(=O)c2c(-c3ccccc3)noc2C)s1	.	.	.	.	.
